Test results taken from ChEMBL document CHEMBL5058577, “EUbOPEN Chemogenomics Library 2 (Multiplex)” (2022).

System: U2OS
Assay: Multiplex assay against U2OS
Format: toxicity, cell-based
Details: human
How it was run: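 At seeding, live cells were stained with Hoechst33342, BioTracker Green Microtubule Cytoskeleton Dye, MitoTracker Red and Annexin V Alexa Fluor 680. After compound addition they were imaged on a CQ1 microscope at 37°C and 5% CO2, and CellPathfinder machine-learning gating sorted them into Hoechst high-intensity objects or normal cells, with normal cells further split into healthy, pyknosed or fragmented nuclei and pyknosed cells into mitotic or apoptotic. Tubulin, mitochondrial-mass and membrane-permeability phenotypes are given as per cents of cells with healthy nuclei.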

[1] = 12 h, 1 µM, compound concentration 1 uM, replicate 1
[2] = 12 h, 1 µM, compound concentration 1 uM, replicate 2
[3] = 12 h, 10 µM, compound concentration 10 uM, replicate 1
[4] = 12 h, 10 µM, compound concentration 10 uM, replicate 2
[5] = 24 h, 1 µM, compound concentration 1 uM, replicate 1
[6] = 24 h, 1 µM, compound concentration 1 uM, replicate 2
[7] = 24 h, 10 µM, compound concentration 10 uM, replicate 1
[8] = 24 h, 10 µM, compound concentration 10 uM, replicate 2
[9] = 48 h, 1 µM, compound concentration 1 uM, replicate 1
[10] = 48 h, 1 µM, compound concentration 1 uM, replicate 2
[11] = 48 h, 10 µM, compound concentration 10 uM, replicate 1
[12] = 48 h, 10 µM, compound concentration 10 uM, replicate 2

COc1cccc2c1c(NS(=O)(=O)c1ccc(Cl)s1)nn2Cc1cccc(CNC(=O)C(C)(C)O)c1
Population Apoptotic (%) [1]: 86% | Population Fragmented Nuclei (%) [1]: 23% | Population Healthy Nuclei (%) [1]: 67% | Population Hoechst High Intensity Objects (%) [1]: 3% | Population Membrane Permeable-Phenotype (%) [1]: 4% | Population Mitochondria Different-Phenotype (%) [1]: 1% | Population Mitotic Cells (%) [1]: 13% | Population Normal (%) [1]: 96% | Population Pyknosed Nuclei (%) [1]: 9% | Population Tubulin-Different-Phenotype (%) [1]: 1% | Total Cell Count [1]: 261 | Population Apoptotic (%) [2]: 81% | Population Fragmented Nuclei (%) [2]: 29% | Population Healthy Nuclei (%) [2]: 64% | Population Hoechst High Intensity Objects (%) [2]: 6% | Population Membrane Permeable-Phenotype (%) [2]: 7% | Population Mitochondria Different-Phenotype (%) [2]: 3% | Population Mitotic Cells (%) [2]: 18% | Population Normal (%) [2]: 93% | Population Pyknosed Nuclei (%) [2]: 5% | Population Tubulin-Different-Phenotype (%) [2]: 6% | Total Cell Count [2]: 201 | Population Apoptotic (%) [3]: 76% | Population Fragmented Nuclei (%) [3]: 26% | Population Healthy Nuclei (%) [3]: 65% | Population Hoechst High Intensity Objects (%) [3]: 1% | Population Membrane Permeable-Phenotype (%) [3]: 6% | Population Mitochondria Different-Phenotype (%) [3]: 2% | Population Mitotic Cells (%) [3]: 23% | Population Normal (%) [3]: 98% | Population Pyknosed Nuclei (%) [3]: 8% | Population Tubulin-Different-Phenotype (%) [3]: 4% | Total Cell Count [3]: 264 | Population Apoptotic (%) [4]: 83% | Population Fragmented Nuclei (%) [4]: 25% | Population Healthy Nuclei (%) [4]: 70% | Population Hoechst High Intensity Objects (%) [4]: 5% | Population Membrane Permeable-Phenotype (%) [4]: 8% | Population Mitochondria Different-Phenotype (%) [4]: 3% | Population Mitotic Cells (%) [4]: 16% | Population Normal (%) [4]: 94% | Population Pyknosed Nuclei (%) [4]: 4% | Population Tubulin-Different-Phenotype (%) [4]: 2% | Total Cell Count [4]: 140 | Population Apoptotic (%) [5]: 96% | Population Fragmented Nuclei (%) [5]: 20% | Population Healthy Nuclei (%) [5]: 70% | Population Hoechst High Intensity Objects (%) [5]: 1% | Population Membrane Permeable-Phenotype (%) [5]: 5% | Population Mitochondria Different-Phenotype (%) [5]: 1% | Population Mitotic Cells (%) [5]: 3% | Population Normal (%) [5]: 98% | Population Pyknosed Nuclei (%) [5]: 8% | Population Tubulin-Different-Phenotype (%) [5]: 3% | Total Cell Count [5]: 307 | Population Apoptotic (%) [6]: 90% | Population Fragmented Nuclei (%) [6]: 28% | Population Healthy Nuclei (%) [6]: 66% | Population Hoechst High Intensity Objects (%) [6]: 5% | Population Membrane Permeable-Phenotype (%) [6]: 8% | Population Mitochondria Different-Phenotype (%) [6]: 3% | Population Mitotic Cells (%) [6]: 9% | Population Normal (%) [6]: 94% | Population Pyknosed Nuclei (%) [6]: 4% | Population Tubulin-Different-Phenotype (%) [6]: 6% | Total Cell Count [6]: 242 | Population Apoptotic (%) [7]: 90% | Population Fragmented Nuclei (%) [7]: 25% | Population Healthy Nuclei (%) [7]: 64% | Population Hoechst High Intensity Objects (%) [7]: 1% | Population Membrane Permeable-Phenotype (%) [7]: 5% | Population Mitochondria Different-Phenotype (%) [7]: 3% | Population Mitotic Cells (%) [7]: 10% | Population Normal (%) [7]: 98% | Population Pyknosed Nuclei (%) [7]: 10% | Population Tubulin-Different-Phenotype (%) [7]: 2% | Total Cell Count [7]: 304 | Population Apoptotic (%) [8]: 88% | Population Healthy Nuclei (%) [8]: 68% | Population Hoechst High Intensity Objects (%) [8]: 5% | Population Membrane Permeable-Phenotype (%) [8]: 8% | Population Mitochondria Different-Phenotype (%) [8]: 4% | Population Mitotic Cells (%) [8]: 11% | Population Normal (%) [8]: 94% | Population Pyknosed Nuclei (%) [8]: 5% | Total Cell Count [8]: 167 | Population Apoptotic (%) [9]: 95% | Population Fragmented Nuclei (%) [9]: 14% | Population Healthy Nuclei (%) [9]: 76% | Population Hoechst High Intensity Objects (%) [9]: 1% | Population Membrane Permeable-Phenotype (%) [9]: 4% | Population Mitochondria Different-Phenotype (%) [9]: 1% | Population Mitotic Cells (%) [9]: 4% | Population Normal (%) [9]: 98% | Population Pyknosed Nuclei (%) [9]: 9% | Population Tubulin-Different-Phenotype (%) [9]: 2% | Total Cell Count [9]: 463 | Population Apoptotic (%) [10]: 74% | Population Fragmented Nuclei (%) [10]: 22% | Population Healthy Nuclei (%) [10]: 68% | Population Hoechst High Intensity Objects (%) [10]: 7% | Population Membrane Permeable-Phenotype (%) [10]: 5% | Population Mitochondria Different-Phenotype (%) [10]: 4% | Population Mitotic Cells (%) [10]: 25% | Population Normal (%) [10]: 92% | Population Tubulin-Different-Phenotype (%) [10]: 5% | Total Cell Count [10]: 314 | Population Apoptotic (%) [11]: 93% | Population Fragmented Nuclei (%) [11]: 20% | Population Healthy Nuclei (%) [11]: 71% | Population Hoechst High Intensity Objects (%) [11]: 2% | Population Membrane Permeable-Phenotype (%) [11]: 5% | Population Mitochondria Different-Phenotype (%) [11]: 2% | Population Mitotic Cells (%) [11]: 6% | Population Normal (%) [11]: 97% | Population Pyknosed Nuclei (%) [11]: 8% | Population Tubulin-Different-Phenotype (%) [11]: 3% | Total Cell Count [11]: 413 | Population Apoptotic (%) [12]: 100% | Population Fragmented Nuclei (%) [12]: 22% | Population Hoechst High Intensity Objects (%) [12]: 3% | Population Mitochondria Different-Phenotype (%) [12]: 3% | Population Mitotic Cells (%) [12]: 0% | Population Normal (%) [12]: 96% | Population Pyknosed Nuclei (%) [12]: 5% | Total Cell Count [12]: 235
